Assay results pooled from the literature.

Structure (SMILES) | target or system | read-out | method | strain | time | endpoint | result
CC1=C2C[C@H]3[C@@H](CC[C@@H]4C[C@H](NS(C)(=O)=O)CC[C@@]43C)[C@@H]2CC[C@@]2(C1)O[C@@H]1C[C@H](C)CN[C@H]1[C@H]2C | MB002 | cell growth or viability | – | – | 7 days | IC50 | > 10 µM
CC(C)c1ccc(/C=C/c2nc3ccccc3c(=O)n2-c2cccc(O)c2)cc1 | Enterococcus faecium | microbial growth | broth dilution | NCTC7171 | – | MIC | > 128 µg/mL
Cc1ccc(-c2nc3ccc(C)cn3c2CC(=O)N(C)C)cc1 | Mycobacteroides chelonae | microbial growth | – | – | 72 h | MIC | > 50 µM
O=c1c2ccccc2nc(/C=C/c2ccco2)n1-c1cccc(O)c1 | Enterococcus faecium | microbial growth | broth dilution | NCTC7171 | – | MIC | > 128 µg/mL
N.N.[Cl][Pt][Cl] | CCD 19Lu | cell growth or viability | – | – | 48 h | IC50 | 84.4 µM
O=C(Nc1cccc(-c2cc(C(=O)O)no2)c1)Nc1ccc(Cl)c(Cl)c1 | Mycobacteroides chelonae | microbial growth | broth dilution | ATCC35752 | 48 h | MIC | > 64 µg/mL
COc1cc(OC)c(C=C2C(O)=Nc3ccccc32)c(OC)c1 | MB002 | cell growth or viability | – | – | 7 days | IC50 | 0.0585 µM
CC[C@H](C)[C@@H]([C@@H](CC(=O)N1CCC[C@H]1[C@H](OC)[C@@H](C)C(=O)N[C@@H](Cc1ccccc1)C(=O)O)OC)N(C)C(=O)[C@@H](NC(=O)[C@H](C(C)C)N(C)C(=O)CCc1cn(CCOCCOCCOCCOCC(=O)NCc2ccc(CN3C(=O)[C@H]4CC(=O)N[C@H](C(=O)O)CC(=O)NCC(=O)N[C@@H](CCCNC(=N)N)C(=O)NC[C@H]3C(=O)N4)cc2)nn1)C(C)C | M21 | cell growth or viability | MTT | – | 72 h | IC50 | > 1 µM
COC(=O)c1cc(-c2cccc(NC(=O)Nc3ccccc3F)c2)on1 | Mycobacteroides chelonae | microbial growth | broth dilution | ATCC35752 | 48 h | MIC | > 64 µg/mL
O=c1c2ccccc2nc(/C=C/c2ccc([N+](=O)[O-])cc2)n1-c1ccccc1O | Enterococcus faecium | microbial growth | broth dilution | NCTC7171 | – | MIC | > 128 µg/mL
CCCCCCNC(=S)Nc1cccc(-c2cc(C(=O)OC)no2)c1 | Mycobacteroides chelonae | microbial growth | broth dilution | ATCC35752 | 48 h | MIC | > 64 µg/mL
O=c1c2ccccc2nc(/C=C/c2ccc(C(F)(F)F)cc2)n1-c1cccc(O)c1 | Enterococcus faecium | microbial growth | broth dilution | NCTC7171 | – | MIC | 32 µg/mL
